Source: PubChem BioAssay (Johns Hopkins Ion Channel Center)
KCNQ1 act – potentiators or activators of human KCNQ1 potassium channel; actives 0.35% (n = 310,000); P51787; B-score at 10 µM; CHO-K1 KCNQ1, thallium flux FluxOR fluorescence; active compounds read high;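 active = fluorescence ratio B-score, a plate-corrected score, at least three library SD, with initial intensity B-score within 5 SD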
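Test system: CHO-K1 cells stably expressing KCNQ1 / Medium: assay buffer / Also added: depolarizing K+/Tl+ stimulus, K2SO4 and Tl2SO4 each 12.5 mM in 5x stock / Incubation: 90 min dye loading and 20 min compound exposure, both at room temperature / Signal: thallium influx via FluxOR fluorescence, kinetic imaging / Evaluation: B score of baseline-normalized fluorescence ratio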
KCNK9 block – human KCNK9 channel inhibition | AID 488922 | B-score at 10 µM | HEK293 KCNK9, FluxOR thallium flux fluorescence; active compounds read low | Q9NPC2 | actives 1.2% (n = 310,000);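 active = ratio B-score over 3 SD below the library mean, with starting fluorescence within 5 SD of its mean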;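 also: negative B-score means less thallium flux so channel inhibition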
hERG rescue – shields human hERG channel from block by proarrhythmic agents. CHO-hERG, FluxOR thallium flux, dofetilide IC70 present. AID 1511. Q12809. activation (rescue from dofetilide block), less the hit threshold, % at 10 µM. actives 0.51% (n = 310,000);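 active = activation above the mean of controls blocked by dofetilide plus 5 SD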;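 also: thallium influx through hERG after potassium depolarization seen as dye fluorescence rise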
KCNK3 inh – human KCNK3 channel inhibition, primary screen | O14649 | CHO-KCNK3 thallium flux, FluxOR fluorescence; active compounds read low | B-score at 10 µM | actives 0.84% (n = 340,000) | AID 602410;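 active = B-score under library mean minus 4 SD, starting fluorescence ratio at most library mean plus 5 SD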;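 also: more negative B-score means stronger inhibition of thallium flux through KCNK3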
KCNQ1 block – human KCNQ1 channel inhibition; P51787; CHO-K1 KCNQ1, FluxOR thallium flux fluorescence; active compounds read high; B-score at 10 µM; actives 1.3% (n = 310,000); AID 2642;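 active = compounds whose thallium flux B-score, printed positive for inhibition, exceeds three library SD while starting fluorescence stays within three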;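 also: channel opened by potassium depolarization with thallium stimulus after 20 min compound exposure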
Kir21 inh – Kir2.1 (mouse) channel inhibition | P35561 | HEK293-Kir2.1, FluxOR thallium flux fluorescence; active compounds read low | B-score at 10 µM | actives 0.85% (n = 310,000) | AID 1672;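 active = fluorescence ratio B-score at or below minus 3 SD of library scores, with starting-brightness B-score within 2 SD, cut at about -4.2 in these data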;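 also: channel flux triggered by added potassium and thallium sulfate stimulus; B-score of peak minus minimum fluorescence over baseline after thallium stimulus; more negative B-score means stronger Kir2.1 block with less thallium influx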
Target sequence (P35561 whole entry, looked up): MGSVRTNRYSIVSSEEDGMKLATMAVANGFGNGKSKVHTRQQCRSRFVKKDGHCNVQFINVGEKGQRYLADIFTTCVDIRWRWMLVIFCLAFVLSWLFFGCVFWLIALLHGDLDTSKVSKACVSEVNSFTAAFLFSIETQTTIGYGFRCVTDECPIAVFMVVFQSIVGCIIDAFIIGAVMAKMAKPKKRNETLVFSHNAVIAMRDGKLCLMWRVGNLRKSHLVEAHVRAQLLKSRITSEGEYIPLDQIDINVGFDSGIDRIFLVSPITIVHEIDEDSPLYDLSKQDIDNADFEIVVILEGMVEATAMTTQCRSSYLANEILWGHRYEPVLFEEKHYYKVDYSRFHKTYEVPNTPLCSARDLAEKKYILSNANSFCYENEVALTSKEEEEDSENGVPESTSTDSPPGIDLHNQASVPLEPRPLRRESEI
KCNK3 confirm – confirmation of human KCNK3 two-pore domain potassium channel inhibitors; shares compounds with KCNK3 inh; CHO-KCNK3 thallium flux, FluxOR fluorescence; 0% buffer, 100% carvedilol maximal block; ratio percent of control, % at 10 µM; actives 99% (n = 2,400); AID 651638;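 active = ratio percent of control, averaged over triplicates, above buffer control mean plus 5 SD, cut at about 64% in these data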;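 also: ratio is the fluorescence rise from min to max over baseline after thallium stimulus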
KCNK3 uninduced – KCNK3 inhibitor counter-screen hit in non-induced cells | shares compounds with KCNK3 inh | non-induced KCNK3 parental cells, FluxOR thallium flux; active compounds read low | thallium flux ratio (lower = more inhibition) at 10 µM | actives 40% (n = 2,400);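 active = thallium flux ratio, averaged over three wells, more than 5 SD below the buffer control mean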;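 also: host cells are CHO cells without KCNK3 induction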
Large screens that a line does not name were inactive (follow-up assays come after a bar, where shown). Hits are enriched below; roughly 3.7% of the tested compounds scored in any of these assays.

O=C(Nc1cc2c3c(c1)CC(=O)N3CCC2)c1ccco1	none
Cc1onc(-c2ccccc2)c1-c1ccnn1S(=O)(=O)c1ccc(Cl)cc1	KCNK3 inh -9.4 | KCNK3 confirm 103 | KCNK3 uninduced inactive
COc1ccccc1C(=O)Nc1cccc(NC(=O)c2ccccc2OC)n1	KCNK3 inh -10.8 | KCNK3 confirm 112.7 | KCNK3 uninduced inactive
O=[N+]([O-])c1ccc(C2=NN(CCO)C(=Nc3ccc(OC(F)(F)F)cc3)SC2)cc1	KCNK3 inh -10 | KCNK3 confirm 131 | KCNK3 uninduced inactive
COC(=O)c1ccccc1NC(=O)N1CCN(c2ccc(F)cc2)CC1	KCNK3 inh -11 | KCNK3 confirm 112 | KCNK3 uninduced inactive
CCCCNC(=O)C(CC)(ONc1ccccc1C(F)(F)F)c1ccccc1OC (stereo not given)	none (no result: KCNQ1 act, KCNK9 block, hERG rescue, KCNQ1 block, Kir21 inh)
CCc1ccc2[nH]c(O)c(N=NC3=NC(=O)CS3)c2c1	none
CCCC(C(=O)NC1CCCC1)N(CC1CCCO1)C(=O)CNS(=O)(=O)c1ccccc1 (stereo not given)	none
O=C(Nc1ccccc1N1CCN(C(=O)c2ccc(Cl)cc2)CC1)c1cc2ccccc2o1	KCNK3 inh -12 | KCNK3 confirm 121 | KCNK3 uninduced 0.14
Cc1ccc(NC(=O)c2cccc3c2-c2ccccc2C3=O)cc1C	KCNK3 inh -9.29 | KCNK3 confirm 108.0 | KCNK3 uninduced inactive
O=[N+]([O-])c1ccc(CN2CCC(Cc3ccccc3)CC2)cc1	none
CCOC(=O)c1c(O)c2cccc3c2n(c1=O)CC3	KCNK3 inh -9.12 | KCNK3 confirm 100.3 | KCNK3 uninduced inactive
COc1cc(NC(=O)c2ccccc2Cl)c2ncccc2c1	KCNK3 inh -9.12 | KCNK3 confirm 119.3 | KCNK3 uninduced 0.151
C/C(=N\OCc1nc2ccccc2c(=O)n1/N=C/c1cc([N+](=O)[O-])ccc1O)c1ccccc1	KCNK3 inh -9.1, KCNQ1 block 6 | KCNK3 confirm 95 | KCNK3 uninduced 0.12
COc1ccc(N2CCN(C(=O)CCc3nnc4ccc(N5CCOCC5)nn34)CC2)cc1	none
COc1cc(Cl)ccc1OCc1cc(C(=O)N2C[C@H]3CC[C@H]2C3)no1	none
Fc1ccc(CNC(=S)NCc2cccc(Cl)c2)cc1	KCNK3 inh -9.43, Kir21 inh -4.37 | KCNK3 confirm 113.3 | KCNK3 uninduced inactive
O=C(c1c[nH]c(C(=O)C(Cl)(Cl)Cl)c1)c1ccc(F)cc1Cl	KCNQ1 act 8, KCNK3 inh -10.6 | KCNK3 confirm 87.7 | KCNK3 uninduced inactive
C/C(=C/c1ccccc1)C(=O)N1CCN(c2ccccc2F)CC1	none
O=C(NN=Cc1ccccc1C(=O)O)c1cccc(S(=O)(=O)Nc2cccc(C(F)(F)F)c2)c1	none (no result: KCNQ1 act, KCNK9 block, hERG rescue, KCNQ1 block, Kir21 inh)
CCc1ccc2c(c1)C1(NN=C(c3ccc(C)cc3)S1)C(=O)N2 (stereo not given)	KCNK3 inh -8.7, KCNQ1 block 7 | KCNK3 confirm 106 | KCNK3 uninduced 0.11
COc1ccc(-n2c(Cc3ccccc3)nnc2SCC(=O)N2CCCc3ccccc32)cc1	KCNK3 inh -12 | KCNK3 confirm 87 | KCNK3 uninduced inactive
CC(NC(=O)COC(=O)Cc1cccs1)c1ccc(F)cc1 (stereo not given)	none (no result: KCNQ1 act, KCNK9 block, hERG rescue, KCNQ1 block, Kir21 inh)
CCCS(=O)(=O)c1c(S(=O)(=O)CCC)c2ccc(C(N)=O)cn2c1C(=O)c1ccc(F)cc1	KCNK9 block -7.4, KCNK3 inh -12 | KCNK3 confirm 91 | KCNK3 uninduced inactive
CSc1ccccc1C(=O)Nc1ccc(C)c(C)c1	KCNK3 inh -8.91 | KCNK3 confirm 87.0 | KCNK3 uninduced inactive
CC1CCN(c2ccccc2NC(=O)c2ccc(C#N)cc2F)CC1	none
O=C(NNC(=S)NCc1ccc(Cl)cc1)c1ccc2c(c1)OCO2	none
CC(=O)C1=C(c2ccccc2)N(C(C)=O)n2c(C)nnc2S1	none
CN(C)S(=O)(=O)c1cccc(NC(=O)COc2ccccc2C(=O)NCc2ccccc2)c1	KCNK3 inh -12 (no result: KCNQ1 act, KCNK9 block, hERG rescue, KCNQ1 block, Kir21 inh) | KCNK3 confirm 119 | KCNK3 uninduced 0.16
Nc1ccc(/C=C/C(=O)c2cccs2)cc1	KCNK3 inh -9.26 | KCNK3 confirm 122.7 | KCNK3 uninduced 0.093
O=C(Nc1cccc(NC(=O)c2cccs2)c1)c1cccnc1	KCNK3 inh -9.3 | KCNK3 confirm 89 | KCNK3 uninduced inactive
CCc1nnc(NC(=O)CSc2nnc(-c3ccccc3OC)n2-c2ccc(C)cc2)s1	none
O=C(NCc1ccco1)c1ccccc1NS(=O)(=O)c1ccc(Cl)s1	none
CCOC(=O)C1=C(C)OC(N)=C(C#N)C1c1cc(OC)c2c(c1)OCO2 (stereo not given)	KCNK3 inh -9.7 | KCNK3 confirm 94 | KCNK3 uninduced inactive
Cc1ccc(NC(=O)CSC(C)c2nc3ccccc3c(=O)[nH]2)cc1 (stereo not given)	none
CCN(CC)C(=O)C1CCCN(c2ccc([N+](=O)[O-])cc2/C=N/NC(=O)c2cccc(O)c2)C1 (stereo not given)	KCNK3 inh -14 | KCNK3 confirm 91 | KCNK3 uninduced inactive
Cc1cnc(C(=O)N(CC(C)C)c2c(N)n(CC(C)C)c(=O)[nH]c2=O)cn1	none (no result: KCNQ1 act, KCNK9 block, hERG rescue, KCNQ1 block, Kir21 inh)
CC(C)CNc1nc(N)c([N+](=O)[O-])c(N2CCCCCC2)n1	none
CCOC(=O)c1cnc2c(OC)cccc2c1N1CCN(c2ccccc2OC)CC1	none
Cc1cc(NC(=O)C(C)SCC(=O)N(C)CC(=O)Nc2ccccc2Br)no1 (stereo not given)	none
CCOP(=O)(OCC)c1nc(-c2cccc3ccccc23)oc1NCc1ccc(OC)cc1	KCNK3 inh -11 | KCNK3 confirm 107 | KCNK3 uninduced 0.16
COc1cccc(CNC(=O)CNS(=O)(=O)c2ccc(Br)s2)c1	none
Cc1ccc(-n2nc(C)cc2Nc2ncc(Cl)cc2Cl)cc1	none
CC(=O)Oc1c(/C=C(\C#N)C(N)=O)[nH]c2ccccc12	KCNK3 inh -9, Kir21 inh -5 | KCNK3 confirm 101 | KCNK3 uninduced 0.14
Cc1cc(-c2nn(-c3ccccc3F)cc2CN2CCC(O)CC2)c(C)s1	none
COc1ccc(OC)c(NC(=O)c2ccc(OC3CSC3)cc2)c1	KCNK3 inh -9.1 | KCNK3 confirm 102 | KCNK3 uninduced inactive
Cc1ccc2c(C)c(C(=O)N3CCN(c4ncccn4)CC3)oc2c1C	KCNK9 block -6.7, KCNK3 inh -9.1 | KCNK3 confirm 69 | KCNK3 uninduced inactive
COc1ccc(NC(=O)c2oc3ccccc3c2NC(=O)C(C)(C)C)cc1	none
CCOc1ccc(-c2c(=O)n(OCC)c3ccccc3[n+]2[O-])cc1	none
